A word on the EC50: it is the midpoint of the concentration-response curve. Low values mean an effect from little substance, high ones a need for much substance.

Active and inactive are the calls of the source. No cut-off for these calls is given here.

Assay [1] concerns the target T1, Peroxisome proliferator-activated receptor alpha (Mus musculus) (UniProt P23204).
T1 sequence (whole entry): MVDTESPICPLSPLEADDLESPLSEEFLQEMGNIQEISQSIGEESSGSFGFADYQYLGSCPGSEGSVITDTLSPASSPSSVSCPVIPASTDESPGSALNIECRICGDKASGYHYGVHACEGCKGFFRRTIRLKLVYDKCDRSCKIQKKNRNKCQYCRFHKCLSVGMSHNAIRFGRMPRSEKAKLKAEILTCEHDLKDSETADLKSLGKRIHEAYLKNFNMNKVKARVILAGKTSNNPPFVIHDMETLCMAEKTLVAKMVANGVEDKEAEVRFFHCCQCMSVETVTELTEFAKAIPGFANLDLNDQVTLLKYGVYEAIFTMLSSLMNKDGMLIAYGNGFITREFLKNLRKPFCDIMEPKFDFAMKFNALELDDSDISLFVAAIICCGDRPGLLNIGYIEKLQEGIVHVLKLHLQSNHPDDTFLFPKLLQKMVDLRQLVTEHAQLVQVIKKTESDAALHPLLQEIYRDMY
The assay is described as follows: (§1) Agonist activity at mouse PPARalpha ligand binding domain expressed in human Hep G2 cells co-transfected with Gal4-DBD by luciferase reporter gene assay. Format: cell-based. Conditions: HepG2.

In assay [2] the target is T2, Peroxisome proliferator-activated receptor alpha (Homo sapiens) (UniProt Q07869).
T2 sequence (whole entry): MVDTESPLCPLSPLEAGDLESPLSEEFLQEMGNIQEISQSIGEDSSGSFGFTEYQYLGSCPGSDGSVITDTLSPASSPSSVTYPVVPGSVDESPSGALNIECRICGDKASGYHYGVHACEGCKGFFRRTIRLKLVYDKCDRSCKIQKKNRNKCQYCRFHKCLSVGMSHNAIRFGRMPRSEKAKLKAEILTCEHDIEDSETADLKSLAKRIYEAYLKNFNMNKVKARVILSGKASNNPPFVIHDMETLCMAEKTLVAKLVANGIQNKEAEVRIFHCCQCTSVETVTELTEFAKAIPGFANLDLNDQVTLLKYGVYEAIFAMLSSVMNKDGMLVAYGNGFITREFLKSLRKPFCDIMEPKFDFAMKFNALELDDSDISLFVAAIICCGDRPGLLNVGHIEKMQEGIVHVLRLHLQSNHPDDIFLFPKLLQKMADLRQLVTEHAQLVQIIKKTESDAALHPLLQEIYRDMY
The assay can be described thus: Agonist activity at human PPARalpha ligand binding domain expressed in human Hep G2 cells co-transfected with Gal4-DBD by luciferase reporter gene assay. It counts as cell-based. Conditions: HepG2. The method in brief: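 Gal4-LBD fusion vector (50 ng) was co-transfected with pGal4UAS-luciferase (100 ng) and pCMVβ β-galactosidase normalizer (300 ng) into HepG2 cells by calcium phosphate for 4 h. Cells were washed, then given serum-free DMEM/F-12 with ligand or 0.1% ethanol vehicle for 20 h. Luciferase was normalized to β-galactosidase.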
(In a reporter assay the amount or activity of a reporter protein is the signal.)

The target in assay [3] is T3, Peroxisome proliferator-activated receptor alpha (Mus musculus, UniProt P23204).
T3 sequence (P23204 whole entry): T1 sequence (whole entry)
The description is as §1. Format: cell-based, HepG2.

In assay [4] the target is T4, Oxysterols receptor LXR-alpha (Homo sapiens) (UniProt Q13133).
T4 sequence (whole entry): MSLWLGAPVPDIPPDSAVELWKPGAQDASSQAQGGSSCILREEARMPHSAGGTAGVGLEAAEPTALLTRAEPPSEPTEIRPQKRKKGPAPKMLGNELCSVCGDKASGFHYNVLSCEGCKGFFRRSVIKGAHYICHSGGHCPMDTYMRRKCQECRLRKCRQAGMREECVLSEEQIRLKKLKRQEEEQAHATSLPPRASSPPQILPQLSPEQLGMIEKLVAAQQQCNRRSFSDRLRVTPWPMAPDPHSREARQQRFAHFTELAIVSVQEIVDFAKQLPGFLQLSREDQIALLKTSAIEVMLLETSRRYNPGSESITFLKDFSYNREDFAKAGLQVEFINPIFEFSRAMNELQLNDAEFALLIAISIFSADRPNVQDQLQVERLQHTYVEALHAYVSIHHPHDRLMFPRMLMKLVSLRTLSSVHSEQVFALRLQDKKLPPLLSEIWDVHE
The assay can be described thus: Increase in transcriptional activity of LXRalpha ligand binding domain expressed in human Hep G2 cells co-transfected with Gal4-DBD by luciferase reporter gene assay. Format: cell-based. Conditions: HepG2. A digest of the protocol: (§2)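 HepG2 cells transfected for 4 h by calcium phosphate coprecipitation with 100 ng pGal4UAS-luciferase, 50 ng Gal4-LBD receptor vector and 300 ng CMV-β-galactosidase plasmid for normalization. Cells were washed in PBS, then refed with serum-free DMEM/F-12 containing penicillin/streptomycin and compound or 0.1% ethanol vehicle for 20 h. Luciferase read-out was normalized to β-galactosidase. Experiments were repeated at least three times.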

The next assay concerns HepG2. The assay is described as follows: Increase in transcriptional activity of ROR ligand binding domain expressed in human Hep G2 cells co-transfected with Gal4-DBD by luciferase reporter gene assay. Format: cell-based. The method in brief:
as §2

For `O=C(O)[C@@H](Cc1ccccc1)Oc1ccc(-c2ccccc2)cc1`, the outcome in assay [1] and in assay [2] was inactive.

As for `O=C(O)[C@H](Cc1ccccc1)Oc1ccc(-c2ccccc2)cc1`, in assay [3], the EC50 was 260 nM. In addition, the result (in assay [4]; with HepG2) was inactive.
